This passage reports EC50 and Cell survival results from ChEMBL document CHEMBL1130140, “O6-(alkyl/aralkyl)guanosine and 2'-deoxyguanosine derivatives: synthesis and ability to enhance chloroethylnitrosourea antitumor action” (1997).

Test [1] concerns M4Beu cell line. In words: In vitro cytotoxicity against M4Beu cells when co-administered with 50 uM cystemustine. The format is functional. Particulars: Homo sapiens, read-out: ED50 (the source's name). In a few lines: (§1)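 M4Beu cells were plated at 200 cells/dish and left to adhere 20 h. They were given compound at 0-400 µM (100 mM DMSO stock) for 4 h at 37 °C, then 50 µM cystemustine for 2 h at 37 °C, then grown 14 days. Methanol-fixed, crystal-violet-stained colonies (>50 cells) were counted. ED50 was read graphically from the concentration plot of survival decrease relative to cystemustine alone. Each dose ran ≥3 times in triplicate.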

Test [2] relates to M4Beu cell line. In words: In vitro cytotoxicity in M4Beu cells after 4 hr exposure to 300 uM. The test is classed as functional, Homo sapiens. In short, it runs like this:
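Colony-forming assay: M4Beu cells plated at 200 cells/dish, allowed to adhere 20 h, then exposed 4 h at 37 °C to compound at 300 µM (from 100 mM DMSO stock) with no cystemustine step. Medium then replaced, cells grown 14 days, fixed in methanol, stained with crystal violet. Colonies >50 cells counted; survival as percent of untreated control; at least three experiments in triplicate.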

For test [3], the system named is M4Beu cell line. Nature of the test: Effective dose of compound associated with cystemustine (50 uM), required to reduce by 50% cell survival rate (M4Beu cells). The format is functional. Particulars: Homo sapiens, read-out: ED50 (the source's name). In a few lines: as §1

As for `CC(=O)Nc1nc(OCc2ccc(Br)cc2)c2ncn([C@H]3C[C@H](O)[C@@H](CO)O3)c2n1`, the EC50 in test [1] was 211 µM.

Take `CC(=O)Nc1nc(OC(c2ccccc2)c2ccccc2)c2ncn(C3O[C@H](CO)[C@@H](O)[C@H]3O)c2n1` (stereo not given in full): the EC50 in test [1] worked out at 400 µM.

In turn, `Nc1nc(OCc2ccc(I)cc2)c2ncn(C3O[C@H](CO)[C@@H](O)[C@H]3O)c2n1` (stereo not given in full) returned a Cell survival in test [2] of 100%. The EC50 in test [1] turned out to be 122 µM.

On to `CC(=O)Nc1nc(OCc2ccc(Br)cc2)c2ncn(C3CC(OC(C)=O)C(COC(C)=O)O3)c2n1` (stereo not given), for which, in test [1], the EC50 stood at 216 µM.

With `CC(=O)Nc1nc(OCc2ccc(Br)cc2)c2ncn(C3OC(COC(C)=O)C(OC(C)=O)C3OC(C)=O)c2n1` (stereo not given), the EC50 in test [3] is 400 µM.

With `CC(=O)Nc1nc(OCc2ccc(I)cc2)c2ncn(C3CC(OC(C)=O)C(COC(C)=O)O3)c2n1` (stereo not given), the EC50 in test [1] was determined as 200 µM.

Turning to `CC(=O)Nc1nc(OCc2ccc(I)cc2)c2ncn(C3CC(O)C(CO)O3)c2n1` (stereo not given), the EC50 in test [1] was found to be 269 µM.

As to `Nc1nc(OCc2ccccc2)c2nc[nH]c2n1` [6-O-BENZYLGUANINE], in test [2], the Cell survival is reported as 110%. Further, the EC50 in test [1] was determined as 2 µM.
